Data reported in ChEMBL document CHEMBL5705905, “Pharmacological targeting of kinases MST1 and MST2 augments tissue repair and regeneration” (Sci Transl Med, 2016).
The source made the active and inactive calls. The calls are words filed in the database; no cut-off is given here.

Tests used:
[1] = molecular target: Misshapen-like kinase 1 (Homo sapiens) (UniProt Q8N4C8); assay: Inhibition of MINK (unknown origin) assessed as remaining activity at 1 uM by Kinome scan method relative to control
[2] = molecular target: Fibroblast growth factor receptor 1 (Homo sapiens) (UniProt P11362); assay: Inhibition of FGFR1 (unknown origin) assessed as remaining activity at 1 uM by Kinome scan method relative to control
Sequence of Fibroblast growth factor receptor 1 (Homo sapiens) (P11362 22-822 limits assumed): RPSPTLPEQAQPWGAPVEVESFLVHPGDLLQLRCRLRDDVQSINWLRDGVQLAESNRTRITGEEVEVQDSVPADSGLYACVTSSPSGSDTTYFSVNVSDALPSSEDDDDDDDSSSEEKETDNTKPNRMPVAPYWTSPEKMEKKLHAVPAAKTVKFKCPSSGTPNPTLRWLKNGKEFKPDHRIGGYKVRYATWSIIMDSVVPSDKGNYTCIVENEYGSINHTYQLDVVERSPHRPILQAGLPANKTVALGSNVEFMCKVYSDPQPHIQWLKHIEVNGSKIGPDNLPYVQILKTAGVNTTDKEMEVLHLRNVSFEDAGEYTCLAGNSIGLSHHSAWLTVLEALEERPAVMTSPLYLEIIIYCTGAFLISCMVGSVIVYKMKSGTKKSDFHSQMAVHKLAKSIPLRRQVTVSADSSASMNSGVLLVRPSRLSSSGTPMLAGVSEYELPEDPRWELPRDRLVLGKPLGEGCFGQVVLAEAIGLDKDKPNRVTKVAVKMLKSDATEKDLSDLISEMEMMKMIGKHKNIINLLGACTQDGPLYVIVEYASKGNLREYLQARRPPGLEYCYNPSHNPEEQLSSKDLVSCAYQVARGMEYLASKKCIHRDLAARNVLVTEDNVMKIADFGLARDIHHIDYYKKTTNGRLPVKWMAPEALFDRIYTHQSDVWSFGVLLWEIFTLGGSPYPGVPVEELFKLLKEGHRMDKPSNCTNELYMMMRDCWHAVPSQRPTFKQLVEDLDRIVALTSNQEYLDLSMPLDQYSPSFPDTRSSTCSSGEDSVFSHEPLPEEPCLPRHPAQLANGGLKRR

Mus musculus = assay: In vivo inhibition of MST1/2 in wild-type Mst1fl/fl Mst2fl/fl mouse assessed as decrease in YAP phosphorylation level at 1 mg/kg, ip administrated daily for 7 days by immunoblot analysis; format: functional, organism-based; details: Liver, time 7.0 day
[3] = molecular target: Tyrosine-protein kinase JAK1 (Homo sapiens, UniProt P23458); assay: Inhibition of JAK1 JH2 domain (unknown origin) assessed as remaining activity at 1 uM by Kinome scan method relative to control
[4] = Inhibition of phosphorylated ABL1 T315I mutant (unknown origin) in presence of ATP by enzymatic assay; set-up: species or system Homo sapiens
[5] = molecular target: Serine/threonine-protein kinase ULK2 (Homo sapiens, UniProt Q8IYT8); assay: Inhibition of ULK2 (unknown origin) in presence of ATP by enzymatic assay
[6] = molecular target: Uncharacterized serine/threonine-protein kinase SBK3 (Homo sapiens) (UniProt P0C264); assay: Inhibition of SgK110 (unknown origin) assessed as remaining activity at 1 uM by Kinome scan method relative to control
Sequence of Uncharacterized serine/threonine-protein kinase SBK3 (Homo sapiens) (P0C264 whole entry): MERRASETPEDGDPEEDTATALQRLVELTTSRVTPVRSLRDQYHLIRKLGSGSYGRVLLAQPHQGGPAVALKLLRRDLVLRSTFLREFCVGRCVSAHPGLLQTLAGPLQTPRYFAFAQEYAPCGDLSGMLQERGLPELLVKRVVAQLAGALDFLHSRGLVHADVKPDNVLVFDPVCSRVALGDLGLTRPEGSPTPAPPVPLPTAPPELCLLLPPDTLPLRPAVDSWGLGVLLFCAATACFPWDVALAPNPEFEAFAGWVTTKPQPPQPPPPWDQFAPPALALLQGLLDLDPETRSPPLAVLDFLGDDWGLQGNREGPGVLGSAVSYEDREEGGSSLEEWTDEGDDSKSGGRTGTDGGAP

[7] = molecular target: Serine/threonine-protein kinase PAK 6 (Homo sapiens) (UniProt Q9NQU5); assay: Inhibition of PAK6 (unknown origin) assessed as remaining activity at 1 uM by Kinome scan method relative to control
[8] = molecular target: Atypical kinase COQ8B, mitochondrial (Homo sapiens) (UniProt Q96D53); assay: Inhibition of ADCK4 (unknown origin) assessed as remaining activity at 1 uM by Kinome scan method relative to control
How it was run: (§1)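 Active-site-dependent competition-binding (KINOMEscan) panel of 468 kinases, test compound at 1 μM (from a 10 mM DMSO stock). Read-out is ctrl% = (test signal − positive control signal)/(negative control signal − positive control signal) × 100. DMSO is the negative control (100%) and a control compound is the positive control (0%). Lower ctrl% means tighter binding.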

[9] = molecular target: Tyrosine-protein kinase ITK/TSK (Homo sapiens) (UniProt Q08881); assay: Inhibition of ITK (unknown origin) assessed as remaining activity at 1 uM by Kinome scan method relative to control
Sequence of Tyrosine-protein kinase ITK/TSK (Homo sapiens) (Q08881 whole entry, the tested form may be a part): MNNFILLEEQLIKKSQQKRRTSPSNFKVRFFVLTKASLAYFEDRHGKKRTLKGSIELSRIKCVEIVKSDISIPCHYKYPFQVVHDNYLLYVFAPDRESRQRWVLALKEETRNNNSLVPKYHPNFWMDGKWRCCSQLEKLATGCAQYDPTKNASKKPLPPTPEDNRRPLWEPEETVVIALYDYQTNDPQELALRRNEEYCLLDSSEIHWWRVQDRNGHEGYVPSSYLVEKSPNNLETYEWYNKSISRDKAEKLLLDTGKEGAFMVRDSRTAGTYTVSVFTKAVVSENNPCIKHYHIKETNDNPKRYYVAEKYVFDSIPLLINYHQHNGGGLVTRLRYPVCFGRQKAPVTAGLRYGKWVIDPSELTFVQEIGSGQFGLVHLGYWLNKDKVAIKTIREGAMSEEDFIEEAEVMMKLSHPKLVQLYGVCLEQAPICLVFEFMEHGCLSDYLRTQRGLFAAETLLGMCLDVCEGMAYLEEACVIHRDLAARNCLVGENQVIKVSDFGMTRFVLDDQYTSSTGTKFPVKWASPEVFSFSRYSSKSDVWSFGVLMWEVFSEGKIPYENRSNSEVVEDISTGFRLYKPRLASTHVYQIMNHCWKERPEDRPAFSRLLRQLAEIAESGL

[10] = molecular target: Ribosomal protein S6 kinase alpha-5 (Homo sapiens) (UniProt O75582); assay: Inhibition of N-terminal kinase domain RPS6KA5 (unknown origin) assessed as remaining activity at 1 uM by Kinome scan method relative to control
[11] = molecular target: T1, Non-receptor tyrosine-protein kinase TYK2 (Homo sapiens, UniProt P29597); assay: Inhibition of TYK2 JH1 domain (unknown origin) assessed as remaining activity at 1 uM by Kinome scan method relative to control
T1 sequence (P29597 whole entry, the tested form may be a part): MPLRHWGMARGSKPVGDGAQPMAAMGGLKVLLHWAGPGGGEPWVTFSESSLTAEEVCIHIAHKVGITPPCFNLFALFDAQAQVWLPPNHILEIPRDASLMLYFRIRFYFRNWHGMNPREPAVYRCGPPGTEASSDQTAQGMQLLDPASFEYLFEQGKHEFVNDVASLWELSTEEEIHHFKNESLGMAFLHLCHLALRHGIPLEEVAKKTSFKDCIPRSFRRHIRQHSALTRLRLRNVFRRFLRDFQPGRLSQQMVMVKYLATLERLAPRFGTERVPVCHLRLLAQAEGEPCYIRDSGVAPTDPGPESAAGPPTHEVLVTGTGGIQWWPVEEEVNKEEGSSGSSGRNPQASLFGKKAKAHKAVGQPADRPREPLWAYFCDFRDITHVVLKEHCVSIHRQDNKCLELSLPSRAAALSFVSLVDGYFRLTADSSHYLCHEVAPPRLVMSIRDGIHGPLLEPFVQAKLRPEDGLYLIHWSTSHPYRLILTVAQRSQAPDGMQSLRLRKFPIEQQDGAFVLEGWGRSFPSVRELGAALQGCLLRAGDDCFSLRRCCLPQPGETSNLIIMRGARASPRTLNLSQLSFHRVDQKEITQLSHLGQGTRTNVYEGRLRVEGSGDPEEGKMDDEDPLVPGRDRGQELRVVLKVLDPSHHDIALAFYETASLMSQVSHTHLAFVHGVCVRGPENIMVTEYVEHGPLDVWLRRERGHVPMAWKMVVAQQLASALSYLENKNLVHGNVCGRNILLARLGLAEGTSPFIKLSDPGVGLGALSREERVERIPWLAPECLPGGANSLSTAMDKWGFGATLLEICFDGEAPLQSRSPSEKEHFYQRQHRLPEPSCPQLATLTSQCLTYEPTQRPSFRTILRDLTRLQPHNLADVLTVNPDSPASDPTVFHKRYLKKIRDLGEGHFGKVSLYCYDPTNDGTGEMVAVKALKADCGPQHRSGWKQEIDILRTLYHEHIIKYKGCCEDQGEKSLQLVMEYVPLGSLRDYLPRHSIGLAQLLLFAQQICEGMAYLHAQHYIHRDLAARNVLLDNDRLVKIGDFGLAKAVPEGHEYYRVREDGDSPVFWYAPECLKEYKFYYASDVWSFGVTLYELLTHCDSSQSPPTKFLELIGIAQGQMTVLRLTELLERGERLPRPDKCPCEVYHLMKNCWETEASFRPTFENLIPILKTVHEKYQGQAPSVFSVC

[12] = molecular target: Calcium/calmodulin-dependent protein kinase type II subunit beta (Homo sapiens) (UniProt Q13554); assay: Inhibition of CAMK2B (unknown origin) assessed as remaining activity at 1 uM by Kinome scan method relative to control
How it was run: (§2)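 Active-site-dependent competition-binding profiling (KINOMEscan) at 1 μM against a 468-kinase panel; compound supplied from a 10 mM DMSO stock. Read-out is ctrl% = (test signal − positive control signal)/(negative control signal − positive control signal) × 100. DMSO is the negative control (100%) and a control compound the positive control (0%). Lower ctrl% means tighter binding.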

[13] = molecular target: Phosphorylase b kinase gamma catalytic chain, skeletal muscle/heart isoform (Homo sapiens) (UniProt Q16816); assay: Inhibition of PHKG1 (unknown origin) assessed as remaining activity at 1 uM by Kinome scan method relative to control
[14] = molecular target: Serine/threonine-protein kinase TAO2 (Homo sapiens, UniProt Q9UL54); assay: Binding affinity to TAOK2 (unknown origin) assessed as dissociation constant
[15] = molecular target: Serine/threonine-protein kinase 26 (Homo sapiens, UniProt Q9P289); assay: Inhibition of MST4 (unknown origin) in presence of ATP by enzymatic assay
[16] = molecular target: NUAK family SNF1-like kinase 2 (Homo sapiens) (UniProt Q9H093); assay: Inhibition of SNARK (unknown origin) assessed as remaining activity at 1 uM by Kinome scan method relative to control
Aurora kinase A = Aurora kinase A (Homo sapiens, UniProt O14965); assay: Inhibition of AURKA (unknown origin) in presence of ATP by enzymatic assay
[17] = molecular target: Cyclin-dependent kinase 2 (Homo sapiens) (UniProt P24941); assay: Inhibition of CDK2 (unknown origin) assessed as remaining activity at 1 uM by Kinome scan method relative to control; how it was run: as §2
HepG2 = assay: Induction of apoptosis in human HepG2 cells assessed as viable cells at 3 uM by annexinV staining (Rvb =95.0 %); format: functional; details: read-out: Activity
[18] = molecular target: Serine/threonine-protein kinase 32B (Homo sapiens) (UniProt Q9NY57); assay: Inhibition of YANK2 (unknown origin) assessed as remaining activity at 1 uM by Kinome scan method relative to control
Sequence of Serine/threonine-protein kinase 32B (Homo sapiens) (Q9NY57 whole entry): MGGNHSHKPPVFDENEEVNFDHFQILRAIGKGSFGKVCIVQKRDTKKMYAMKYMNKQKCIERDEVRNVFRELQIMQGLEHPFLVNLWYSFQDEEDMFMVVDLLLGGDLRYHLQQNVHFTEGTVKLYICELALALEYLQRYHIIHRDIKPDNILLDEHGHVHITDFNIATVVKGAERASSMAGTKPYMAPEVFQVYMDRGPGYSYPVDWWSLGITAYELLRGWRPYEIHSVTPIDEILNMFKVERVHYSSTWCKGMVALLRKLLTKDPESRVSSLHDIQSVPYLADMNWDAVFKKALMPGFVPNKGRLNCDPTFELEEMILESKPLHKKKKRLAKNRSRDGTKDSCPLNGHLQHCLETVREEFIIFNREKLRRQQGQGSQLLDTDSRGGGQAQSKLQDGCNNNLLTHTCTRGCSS

[19] = molecular target: Protein-tyrosine kinase 6 (Homo sapiens) (UniProt Q13882); assay: Inhibition of BRK (unknown origin) assessed as remaining activity at 1 uM by Kinome scan method relative to control; how it was run: as §1
[20] = molecular target: Mitogen-activated protein kinase kinase kinase 4 (Homo sapiens) (UniProt Q9Y6R4); assay: Inhibition of MAP3K4 (unknown origin) assessed as remaining activity at 1 uM by Kinome scan method relative to control
Sequence of Mitogen-activated protein kinase kinase kinase 4 (Homo sapiens) (Q9Y6R4 whole entry): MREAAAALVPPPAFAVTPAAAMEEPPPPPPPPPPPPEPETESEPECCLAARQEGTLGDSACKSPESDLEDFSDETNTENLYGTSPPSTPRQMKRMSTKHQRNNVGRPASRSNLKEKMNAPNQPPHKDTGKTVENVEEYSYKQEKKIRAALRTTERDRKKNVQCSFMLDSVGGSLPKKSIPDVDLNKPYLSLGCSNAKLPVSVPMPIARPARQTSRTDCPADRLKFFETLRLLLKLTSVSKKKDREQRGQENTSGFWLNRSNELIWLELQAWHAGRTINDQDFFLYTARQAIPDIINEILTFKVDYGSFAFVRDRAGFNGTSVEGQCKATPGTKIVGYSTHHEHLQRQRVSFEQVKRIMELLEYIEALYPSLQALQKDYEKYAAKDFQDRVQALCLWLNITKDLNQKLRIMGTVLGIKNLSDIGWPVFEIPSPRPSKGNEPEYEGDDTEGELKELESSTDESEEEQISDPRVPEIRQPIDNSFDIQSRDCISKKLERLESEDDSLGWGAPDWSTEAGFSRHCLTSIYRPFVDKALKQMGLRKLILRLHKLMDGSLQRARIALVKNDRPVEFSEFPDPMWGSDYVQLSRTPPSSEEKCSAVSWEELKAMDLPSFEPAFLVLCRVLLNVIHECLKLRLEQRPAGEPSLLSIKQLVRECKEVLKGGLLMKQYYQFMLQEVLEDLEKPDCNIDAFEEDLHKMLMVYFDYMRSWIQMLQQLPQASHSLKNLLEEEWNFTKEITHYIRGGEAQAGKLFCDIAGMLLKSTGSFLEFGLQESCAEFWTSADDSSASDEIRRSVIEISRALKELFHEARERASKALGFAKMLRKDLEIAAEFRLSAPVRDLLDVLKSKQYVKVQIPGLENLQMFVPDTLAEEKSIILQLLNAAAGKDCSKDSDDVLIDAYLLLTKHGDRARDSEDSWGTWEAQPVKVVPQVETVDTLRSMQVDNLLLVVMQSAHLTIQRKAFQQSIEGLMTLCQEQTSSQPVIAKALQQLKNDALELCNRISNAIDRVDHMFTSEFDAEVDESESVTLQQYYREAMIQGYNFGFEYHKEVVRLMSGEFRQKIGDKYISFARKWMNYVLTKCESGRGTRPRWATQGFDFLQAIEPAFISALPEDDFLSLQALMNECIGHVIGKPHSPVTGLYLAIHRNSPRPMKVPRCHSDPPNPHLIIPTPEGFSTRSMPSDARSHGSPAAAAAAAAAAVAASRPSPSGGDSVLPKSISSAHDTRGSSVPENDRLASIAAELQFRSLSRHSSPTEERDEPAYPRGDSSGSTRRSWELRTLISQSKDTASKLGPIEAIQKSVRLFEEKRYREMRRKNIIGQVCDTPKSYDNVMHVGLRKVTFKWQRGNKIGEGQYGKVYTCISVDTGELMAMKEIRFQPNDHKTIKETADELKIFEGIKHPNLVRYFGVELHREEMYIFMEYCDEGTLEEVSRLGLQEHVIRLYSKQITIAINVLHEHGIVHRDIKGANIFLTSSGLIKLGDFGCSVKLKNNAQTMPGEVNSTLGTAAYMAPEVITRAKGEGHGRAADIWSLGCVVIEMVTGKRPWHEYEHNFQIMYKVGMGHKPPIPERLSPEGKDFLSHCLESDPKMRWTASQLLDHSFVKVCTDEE

[21] = molecular target: Serine/threonine-protein kinase 24 (Homo sapiens, UniProt Q9Y6E0); assay: Binding affinity to MST3 (unknown origin) assessed as dissociation constant
[22] = molecular target: Ribosomal protein S6 kinase alpha-4 (Homo sapiens) (UniProt O75676); assay: Inhibition of C-terminal kinase domain RPS6KA4 (unknown origin) assessed as remaining activity at 1 uM by Kinome scan method relative to control; how it was run: as §1
[23] = molecular target: T1, Non-receptor tyrosine-protein kinase TYK2; assay: Inhibition of TYK2 JH1domain-catalytic (unknown origin) in presence of ATP by enzymatic assay
Primary hepatocyte = assay: Inhibition of MST1/2 (unknown origin) in mouse Primary hepatocyte cells assessed as H2O2 stimulated MOB1 phosphorylation level at 1 to 3 uM by immunoblot analysis; format: cell-based; details: dose 1-3 µM
[24] = molecular target: Angiopoietin-1 receptor (Homo sapiens) (UniProt Q02763); assay: Inhibition of TIE2 (unknown origin) assessed as remaining activity at 1 uM by Kinome scan method relative to control
[25] = molecular target: Serine/threonine-protein kinase WNK2 (Homo sapiens) (UniProt Q9Y3S1); assay: Inhibition of WNK2 (unknown origin) assessed as remaining activity at 1 uM by Kinome scan method relative to control
[26] = molecular target: Tyrosine-protein kinase Tec (Homo sapiens) (UniProt P42680); assay: Inhibition of TEC (unknown origin) assessed as remaining activity at 1 uM by Kinome scan method relative to control
[27] = molecular target: Platelet-derived growth factor receptor beta (Homo sapiens) (UniProt P09619); assay: Inhibition of PDGFRbeta (unknown origin) assessed as remaining activity at 1 uM by Kinome scan method relative to control

With `CN1C(=O)c2sccc2N(C)c2nc(Nc3ccc(S(N)(=O)=O)cc3)ncc21` the Activity [1] was 58%, the Activity [2] was 88% and the inhibition (Mus musculus) was “Active”. It also gave an Activity [3] of 4.3%, an IC50 [4] of 0.0166 µM and an IC50 [5] of 0.0415 µM. It also gave an Activity [6] of 100%, an Activity [7] of 100% and an Activity [8] of 79%. For the same compound, the Activity [9] was 97%, the Activity [10] was 97% and the Activity [11] was 2.7%. For the same compound, the Activity [12] was 73%, the Activity [13] was 100% and the Kd [14] was 0.1 µM. It also gave an IC50 [15] of 0.0273 µM, an Activity [16] of 12% and an IC50 (Aurora kinase A) of 0.0194 µM. The Activity [17] was 90%, the viability at 3 µM (HepG2) was 95% and the Activity [18] was 100%. It also gave an Activity [19] of 100%, an Activity [20] of 91% and a Kd [21] of 0.018 µM. For the same compound, the Activity [22] was 69%, the IC50 [23] was 0.0019 µM and the inhibition (Primary hepatocyte) was “Active”. For the same compound, the Activity [24] was 74%, the Activity [25] was 78% and the Activity [26] was 100%. It also gave an Activity [27] of 90%.
